Legend:
Assay type in all cases: functional
[1] = Growth inhibition of human SF539 cells assessed as cell growth at 10^-5 M incubated for 48 hrs by sulforhodamine B assay; settings: SF-539, 48 h, read-out: Activity
[2] = system: SK-MEL-5; assay: Growth inhibition of human SK-MEL-5 cells assessed as cell growth at 10^-7 M incubated for 48 hrs by sulforhodamine B assay; settings: SK-MEL-5, 48 h, read-out: Activity
[3] = Growth inhibition of human TK10 cells assessed as cell growth at 10^-6 M incubated for 48 hrs by sulforhodamine B assay; settings: TK-10, 48 h, read-out: Activity
[4] = Growth inhibition of human OVCAR4 cells incubated for 48 hrs by sulforhodamine B assay; settings: OVCAR-4, 48 h
How it was run: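 Cells were plated at 5,000–40,000 per well according to doubling time and preincubated 24 h at 37 °C in 5% CO2; time-zero plates were then TCA-fixed. Five concentrations (10-fold or ½-log dilutions, DMSO stock) were incubated 48 h. Cells were TCA-fixed, stained with 0.4% SRB and read at 515 nm. GI50 was taken where [(Ti−Tz)/(C−Tz)]×100 = 50.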

[5] = system: ACHN; assay: Growth inhibition of human ACHN cells assessed as cell growth at 10^-5 M incubated for 48 hrs by sulforhodamine B assay; settings: read-out: Activity
How it was run: (§1)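 Five-dose assay: five concentrations from 10-fold or ½-log serial dilutions. Cells are plated at 5,000–40,000 per well according to doubling time, grown 24 h, then exposed 48 h at 37 °C, 5% CO₂. Fixed with cold 50% TCA (final addition) for 60 min at 4 °C and stained with 0.4% SRB in 1% acetic acid. Bound dye is solubilized in 10 mM Tris base and read at 515 nm. GI₅₀ is where [(Ti−Tz)/(C−Tz)]×100 = 50, with a time-zero plate as Tz.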

[6] = system: 786-0; assay: Growth inhibition of human 786-0 cells assessed as cell growth at 10^-5 M incubated for 48 hrs by sulforhodamine B assay; settings: 786-0, 48 h, read-out: Activity; how it was run: as §1
[7] = system: NCI-H226; assay: Growth inhibition of human NCI-H226 cells assessed as cell growth at 10 uM incubated for 48 hrs by sulforhodamine B assay; settings: NCI-H226, 48 h, read-out: Activity
[8] = system: A498; assay: Growth inhibition of human A498 cells assessed as cell growth at 10^-8 M incubated for 48 hrs by sulforhodamine B assay; settings: A498, 48 h, read-out: Activity; how it was run: as §1
[9] = system: NCI/ADR-RES; assay: Growth inhibition of human NCI/ADR-RES cells assessed as cell growth at 10^-6 M incubated for 48 hrs by sulforhodamine B assay; settings: read-out: Activity
[10] = system: K562; assay: Growth inhibition of human K562 cells assessed as cell growth at 10^-4 M incubated for 48 hrs by sulforhodamine B assay; settings: K562, 48 h, read-out: Activity
[11] = Growth inhibition of human HOP92 cells assessed as cell growth at 10^-4 M incubated for 48 hrs by sulforhodamine B assay; settings: HOP-92, 48 h, read-out: Activity
[12] = system: M14; assay: Growth inhibition of human M14 cells assessed as cell growth at 10^-7 M incubated for 48 hrs by sulforhodamine B assay; settings: M14, 48 h, read-out: Activity
[13] = system: MDA-MB-231; assay: Growth inhibition of human MDA-MB-231 cells assessed as cell growth at 10^-7 M incubated for 48 hrs by sulforhodamine B assay; settings: MDA-MB-231, 48 h, read-out: Activity
[14] = system: A549; assay: Growth inhibition of human A549/ATCC cells incubated for 48 hrs by sulforhodamine B assay; settings: A549, 48 h; how it was run: as §1
[15] = Growth inhibition of human CNS cancer cells incubated for 48 hrs by sulforhodamine B assay; settings: Cancer cell lines; for CC50: read-out: LC50 (the source's name); how it was run: as §1
[16] = Growth inhibition of human SNB75 cells assessed as cell growth at 10^-7 M incubated for 48 hrs by sulforhodamine B assay; settings: SNB-75, 48 h, read-out: Activity
[17] = Growth inhibition of human SNB75 cells assessed as cell growth at 10^-6 M incubated for 48 hrs by sulforhodamine B assay; settings: SNB-75, 48 h, read-out: Activity
[18] = Growth inhibition of human DU145 cells assessed as cell growth at 10^-7 M incubated for 48 hrs by sulforhodamine B assay; settings: DU-145, 48 h, read-out: Activity
How it was run: (§2)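 Cells seeded at 5,000–40,000/well according to doubling time and preincubated 24 h at 37 °C, 5% CO2. Time-zero plates were TCA-fixed. DMSO concentrate was diluted in medium with 50 µg/ml gentamicin to give five concentrations (10-fold or ½ log steps), then exposed 48 h. Cells were TCA-fixed, stained with 0.4% SRB and read at 515 nm. Percent growth was taken against time-zero and control; GI50, TGI and LC50 derived.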

[19] = Growth inhibition of human HCT15 cells assessed as cell growth at 10^-6 M incubated for 48 hrs by sulforhodamine B assay; settings: HCT-15, 48 h, read-out: Activity; how it was run: as §2
[20] = Growth inhibition of human RPMI8226 cells assessed as cell growth at 10^-5 M incubated for 48 hrs by sulforhodamine B assay; settings: RPMI-8226, 48 h, read-out: Activity
[21] = Growth inhibition of human HL-60(TB) cells incubated for 48 hrs by sulforhodamine B assay; settings: HL-60, 48 h
How it was run: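 Five-concentration, 48 h SRB screen (10-fold or ½-log dilutions from a 400× DMSO concentrate; 24 h preincubation at 37 °C, 5% CO₂; time-zero plate; A515). GI50 was solved from (Ti−Tz)/(C−Tz)×100 = 50. TGI was taken where Ti = Tz, and LC50 from (Ti−Tz)/[…].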

[22] = system: M14; assay: Growth inhibition of human M14 cells assessed as cell growth at 10^-4 M incubated for 48 hrs by sulforhodamine B assay; settings: M14, 48 h, read-out: Activity
[23] = Growth inhibition of human SNB75 cells assessed as cell growth at 10^-5 M incubated for 48 hrs by sulforhodamine B assay; settings: SNB-75, 48 h, read-out: Activity
[24] = system: T47D; assay: Growth inhibition of human T47D cells assessed as cell growth at 10 uM incubated for 48 hrs by sulforhodamine B assay; settings: read-out: Activity
[25] = system: Malme-3M; assay: Growth inhibition of human MALME-3M cells assessed as cell growth at 10^-7 M incubated for 48 hrs by sulforhodamine B assay; settings: read-out: Activity
[26] = system: NCI/ADR-RES; assay: Growth inhibition of human NCI/ADR-RES cells assessed as cell growth at 10^-7 M incubated for 48 hrs by sulforhodamine B assay; settings: read-out: Activity
[27] = read-out: LC50 (the source's name)
[28] = read-out: pLC50 (the source's name) (converted)

c1ccc(-c2nc(Nc3ccc(-c4nc5ccccc5[nH]4)cc3)nc(N3CCOCC3)n2)cc1
growth at 10 µM [1]: -84%
growth at 0.1 µM [2]: 104%
growth at 1 µM [3]: 119%
GI50 ([4]; read-out: GI50): 1.68 µM
CC50 [4, 27]: 5.63 µM
TGI ([4]; read-out: TGI): 3.08 µM
GI50 ([4]; read-out: pGI50 (converted)): 1.7 µM
CC50 [4, 28]: 5.62 µM
TGI ([4]; read-out: pTGI (converted)): 3.09 µM
growth at 10 µM [5]: -82%
growth at 10 µM [6]: -88%
growth at 10 µM [7]: -19.3%
growth at 0.01 µM [8]: 86%
growth at 1 µM [9]: 81%
growth at 100 µM [10]: -55%
growth at 100 µM [11]: -85%
growth at 0.1 µM [12]: 103%
growth at 0.1 µM [13]: 86%
GI50 ([14]; read-out: GI50): 1.95 µM
CC50 [14, 27]: 8.25 µM
TGI ([14]; read-out: TGI): 4.01 µM
GI50 ([14]; read-out: pGI50 (converted)): 1.95 µM
CC50 [14, 28]: 8.32 µM
TGI ([14]; read-out: pTGI (converted)): 3.98 µM
GI50 [15]: 1.41 µM
TGI [15]: 3.04 µM
CC50 [15]: 5.98 µM
growth at 0.1 µM [16]: 96%
growth at 1 µM [17]: 88%
growth at 0.1 µM [18]: 95%
growth at 1 µM [19]: 13%
growth at 10 µM [20]: -32%
GI50 ([21]; read-out: GI50): 0.031 µM
LC50 ([21]; read-out: LC50): 31.2 µM
TGI ([21]; read-out: TGI): 0.601 µM
GI50 ([21]; read-out: pGI50 (converted)): 0.0309 µM
LC50 ([21]; read-out: pLC50 (converted)): 30.9 µM
TGI ([21]; read-out: pTGI (converted)): 0.603 µM
growth at 100 µM [22]: -79%
growth at 10 µM [23]: -88%
growth at 10 µM [24]: -62.3%
growth at 0.1 µM [25]: 131%
growth at 0.1 µM [26]: 95%

Fc1ccc(-c2nc(Nc3ccc(-c4nc5ccccc5[nH]4)cc3)nc(N3CCOCC3)n2)cc1
growth at 10 µM [1]: -60%
growth at 0.1 µM [2]: 101%
growth at 1 µM [3]: 100%
GI50 ([4]; read-out: GI50): 3.13 µM
CC50 [4, 27]: > 100 µM
TGI ([4]; read-out: TGI): 13 µM
GI50 ([4]; read-out: pGI50 (converted)): 3.16 µM
CC50 [4, 28]: > 100 µM
TGI ([4]; read-out: pTGI (converted)): 13.2 µM
growth at 10 µM [5]: 3%
growth at 10 µM [6]: -70%
growth at 10 µM [7]: 17.1%
growth at 0.01 µM [8]: 100%
growth at 1 µM [9]: 90%
growth at 100 µM [11]: -58%
growth at 0.1 µM [12]: 99%
growth at 0.1 µM [13]: 86%
GI50 ([14]; read-out: GI50): 3.24 µM
CC50 [14, 27]: > 100 µM
TGI ([14]; read-out: TGI): > 100 µM
GI50 ([14]; read-out: pGI50 (converted)): 3.24 µM
CC50 [14, 28]: > 100 µM
TGI ([14]; read-out: pTGI (converted)): > 100 µM
GI50 [15]: 2.23 µM
TGI [15]: 11.8 µM
CC50 [15]: 8.47 µM
growth at 0.1 µM [16]: 89%
growth at 1 µM [17]: 67%
growth at 0.1 µM [18]: 100%
growth at 1 µM [19]: 74%
growth at 10 µM [20]: -17%
GI50 ([21]; read-out: GI50): 1.94 µM
LC50 ([21]; read-out: LC50): > 100 µM
TGI ([21]; read-out: TGI): 5.67 µM
GI50 ([21]; read-out: pGI50 (converted)): 1.95 µM
LC50 ([21]; read-out: pLC50 (converted)): > 100 µM
TGI ([21]; read-out: pTGI (converted)): 5.62 µM
growth at 100 µM [22]: -80%
growth at 10 µM [23]: 1%
growth at 10 µM [24]: 16.1%
growth at 0.1 µM [25]: 95%
growth at 0.1 µM [26]: 95%
